Results taken from ChEMBL document CHEMBL1667841, “Furoxan nitric oxide donor coupled chrysin derivatives: synthesis and vasculoprotection” (Bioorg Med Chem Lett, 2011).

What was measured:
[1] = target: Aldo-keto reductase family 1 member B1 (Homo sapiens, UniProt P15121); experiment: Inhibition of aldose reductase by spectrophotometric analysis
[2] = Inhibition of advanced glycation end product formation in phosphate buffered saline at pH 7.4 after 14 days by fluorospectrophotometry; assay type: physicochemical
[3] = Induction of NO release in phosphate buffered saline of pH 7.4 at 10^-4 M after 1 hr by Griess assay in presence of L-cysteine; assay type: physicochemical; conditions: buffer, pH 7.4, 1 h, 100 µM
Summary of the method: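 Compound at 10^-4 M final in 1:1 v/v 50 mM PBS (pH 7.4)/MeOH containing 5 × 10^-4 M L-cysteine, 1 h at 37 °C; mixture treated with Griess reagent, 10 min at room temperature, absorbance 540 nm. Nitrite quantified against sodium nitrite standards (10–80 nmol/mL); expressed as % of theoretical 1 mol NO/mol compound, n = 3.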

Structure (SMILES)	IC50 [1] [nM]	IC50 [2] [nM]	Activity [3] [%]
O=C(COc1cc(O)c2c(=O)cc(-c3ccccc3)oc2c1)OCc1cccc(OCc2c(-c3ccccc3)no[n+]2[O-])c1	220	–	–
CC(=O)Oc1cc(OCC(=O)OCc2cccc(OCc3c(-c4ccccc4)no[n+]3[O-])c2)cc2oc(-c3ccccc3)cc(=O)c12	1620	26400	1.89
O=C(COc1cc(O)c2c(=O)cc(-c3ccccc3)oc2c1)OCc1ccc(OCc2c(-c3ccccc3)no[n+]2[O-])cc1	400	–	–
CC(=O)Oc1cc(OCC(=O)OCc2ccc(OCc3c(-c4ccccc4)no[n+]3[O-])cc2)cc2oc(-c3ccccc3)cc(=O)c12	1930	–	–
CC(=O)Oc1cc(OCC(=O)OCc2c(-c3ccccc3)no[n+]2[O-])cc2oc(-c3ccccc3)cc(=O)c12	900	–	–
O=C(COc1cc(O)c2c(=O)cc(-c3ccccc3)oc2c1)OCc1c(-c2ccccc2)no[n+]1[O-]	750	–	–
[O-][n+]1onc(-c2ccccc2)c1CO	≥ 10000	–	–
O=c1cc(-c2ccccc2)oc2cc(O)cc(O)c12 [CHRYSIN]	7780	63500	–
N=C(N)NN [PIMAGEDINE]	–	826000	–
